Bioassay records deposited in PubChem BioAssay by Broad Institute.
INS-1E ATP HTS – protection of INS-1E cells from cytokine death, primary screen, ATP luminescence, single point; INS-1E cytokine-induced death, 48 h; normalised: neutral wells 0, positive control 100; protection from cytokine-induced ATP loss, % at 10 µM; 20,000 tested, 0.1% active;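 active means mean replicate protection from cytokine-induced ATP loss at least 50% and at least 75% of replicates each reaching 50%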
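Material: INS-1E rat cells; Quantity: 8000 cells/well; Buffer or medium: phenol-red-free RPMI with 5% fetal bovine serum; Probe or stimulus: cytokine cocktail of IFN-γ, TNF-α and IL-1β; Compound dosing: single test concentration per compound, delivered by pin transfer; Incubation: 48 h co-treatment, 10 min post-lysis read; Signal: CellTiter-Glo luminescence.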
A1 apoptosis 2 – A1 inhibitors via caspase activation, primary screen, cell-based, luminescence, HTS, two replicates | MEF A1-2A-BIM cells, caspase-Glo luminescence, 3 h; percent of clofoctol response, DMSO zero | caspase activation, % (no concentration beside the values) | 24,000 tested, under 10 active | AID 2465, 2010; in the data active means caspase activation above about 5.9%
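Test system – A1-2A-BIM-expressing MEF cells · Input – 2500 cells/well · Medium – RPMI-1640 growth medium with 10% FBS · Compound dosing – 50 nL pinned compound · Timing – 3 h compound exposure at 37 °C · Technique – Caspase-Glo luminescence (DEVD substrate) · Evaluation – Caspase-3/7 activity from luminescence increase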
T cruzi intra – inhibitors of intracellular Trypanosoma cruzi, primary screen, cell-based, plate reader, single point, set 2 | intracellular Trypanosoma cruzi in host cells | activity score (inhibition), % at 5.01 µM | 22,000 tested, 4.9% active | AID 651903, 2012; in the data active means activity score above about 55%;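 further: parasites and compound incubated about four days before reading; 0% = median of neutral control wells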
Numbers without * were called inactive; x = no result given. The sample as a whole holds a higher share of hits than the screen did.

SMILES	INS-1E ATP HTS	A1 apoptosis 2	T cruzi intra
Cc1ccc(/C=N/NC(=O)c2ccccn2)o1	-3	-4	2
C[C@H]1CN([C@@H](C)CO)C(=O)Cc2cc(N(C)C)ccc2O[C@@H]1CN(C)Cc1ccc(C(F)(F)F)cc1	2	1	74*
C[C@H]1CN([C@@H](C)CO)C(=O)c2cccc(NS(C)(=O)=O)c2O[C@H]1CN(C)Cc1ccccc1	-6	1	-8
CC(C)=CCC[C@H](C)C/C=N/NC(=O)c1cccc(C(=O)NO)c1	3	2	-8
O=C(CCCCCC(=O)Nc1ccccc1O)N/N=C/c1ccc(N2CCCC2)cc1	x	0	x
C[C@@H]1CN([C@H](C)CO)C(=O)c2cc(NC(=O)Nc3ccc(C(F)(F)F)cc3)ccc2O[C@H]1CN(C)Cc1ccc(C(=O)Nc2ccccc2N)cc1	-13	0	57*
CC(C)(C)NC(=O)C(OC(=O)c1ccccc1)c1cccs1 (centres undefined)	x	0	x
COC(=O)CCCCCCC(=O)N/N=C/c1ccccc1C	2	x	-5
CC(C)(C)OC(=O)Nc1ccc(/C=N/NC(=O)c2cccc(C(=O)NO)c2)cc1	-10	x	0
CN(C)CCCOc1ccc(/C=N/NC(=O)CCCCCC(=O)NO)cc1	x	1	x
C[C@@H]1CCCCO[C@@H](CN(C)Cc2ccc(Cl)c(Cl)c2)[C@H](C)CN([C@H](C)CO)C(=O)c2cc(NC(=O)Nc3ccc4c(c3)OCO4)ccc2O1	x	2	x
COc1ccc(NC(=O)Nc2ccc3c(c2)CC(=O)N([C@H](C)CO)C[C@@H](C)[C@@H](CN(C)Cc2ccc(C(=O)Nc4ccccc4N)cc2)O3)cc1	-8	1	66*
C[C@@H]1CCCCO[C@H](CN(C)CC2CCCCC2)[C@H](C)CN([C@H](C)CO)C(=O)c2cc(NC(=O)Nc3ccc(C(F)(F)F)cc3)ccc2O1	x	2	x
O=C(CCCCCC(=O)Nc1ccccc1O)N/N=C/c1ccc(O)c(F)c1	7	x	-22
C[C@@H]1CN([C@@H](C)CO)C(=O)Cc2cc(NS(=O)(=O)c3ccc(Cl)cc3)ccc2O[C@@H]1CN(C)Cc1ccc(C(=O)Nc2ccccc2N)cc1	x	1	x
C[C@H]1CN([C@@H](C)CO)C(=O)Cc2cc(NC(=O)Nc3ccc4c(c3)OCO4)ccc2O[C@H]1CN(C)Cc1ccc(-c2ccccc2)cc1	-39	x	76*
COc1ccc(NC(=O)N(C)C[C@H]2OCCCC[C@@H](C)Oc3ccc(NC(=O)Nc4ccc(C(F)(F)F)cc4)cc3C(=O)N([C@H](C)CO)C[C@@H]2C)cc1	-19	0	57*
C[C@H](CO)N1C[C@H](C)[C@H](CN(C)C(=O)Nc2ccccc2)Oc2c(NC(=O)Nc3cccc4ccccc34)cccc2C1=O	-22	0	63*
COc1cc(Br)c(/C=N/NC(=O)c2ccccc2O)cc1OC	-41	0	-13
COc1ccc(S(=O)(=O)N(C)C[C@@H]2Oc3c(NC(=O)Nc4cccc5ccccc45)cccc3C(=O)N([C@H](C)CO)C[C@@H]2C)cc1	11	0	-5
CC(C)=CCC[C@@H](C)C/C=N/NC(=O)c1ccc(C(=O)NO)cc1	-12	0	3
C[C@H]1CN([C@@H](C)CO)C(=O)c2cccc(N(C)C)c2O[C@@H]1CN(C)Cc1ccccc1	1	-1	-12
COc1ccc(Br)cc1/C=N/NC(=O)c1ccc(C(=O)NO)cc1	16	1	-3
Cc1ccc(S(=O)(=O)Nc2ccc3c(c2)CC(=O)N([C@H](C)CO)C[C@H](C)[C@@H](CN(C)Cc2ccc(C(=O)Nc4ccccc4N)cc2)O3)cc1	x	-1	x
Cc1ccc(S(=O)(=O)Nc2cccc3c2O[C@H](CN(C)Cc2ccc(C(=O)Nc4ccccc4N)cc2)[C@H](C)CN([C@H](C)CO)C3=O)cc1	23	x	50
SMILES	INS-1E ATP HTS	A1 apoptosis 2	T cruzi intra
C[C@H](CO)N1C[C@H](C)[C@@H](CN(C)Cc2ccc(C(F)(F)F)cc2)Oc2ccc(NS(=O)(=O)c3ccc(F)cc3)cc2C1=O	x	x	61*
O=C(N/N=C\c1ccc2ccccc2c1O)c1ccccc1O	-130	x	62*
C[C@@H]1CCCCO[C@H](CN(C)Cc2ccc(Cl)c(Cl)c2)[C@@H](C)CN([C@H](C)CO)C(=O)c2cc(NS(=O)(=O)c3ccc(Cl)cc3)ccc2O1	-14	-2	64*
C[C@H](CO)N1C[C@H](C)[C@@H](CN(C)S(=O)(=O)c2ccc(F)cc2)Oc2ccc(NS(=O)(=O)c3ccc(F)cc3)cc2C1=O	x	x	-3
C[C@@H]1CCCCO[C@@H](CN(C)S(=O)(=O)c2ccc(Cl)cc2)[C@@H](C)CN([C@H](C)CO)C(=O)c2cc(NC(=O)Nc3ccc(C(F)(F)F)cc3)ccc2O1	-9	x	51
C[C@H]1CN([C@@H](C)CO)C(=O)Cc2cc(NC(=O)Nc3ccc(C(F)(F)F)cc3)ccc2O[C@H]1CN(C)CC1CCCCC1	-56	x	72*
C[C@@H]1CN([C@H](C)CO)C(=O)c2cc(NS(=O)(=O)c3ccc(Cl)cc3)ccc2O[C@@H]1CN(C)Cc1ccc(-c2ccccc2)cc1	-31	1	24
COc1ccc(S(=O)(=O)Nc2ccc3c(c2)C(=O)N([C@@H](C)CO)C[C@H](C)[C@@H](CN(C)Cc2ccc(Cl)c(Cl)c2)OCCCC[C@@H](C)O3)cc1	x	0	x
C[C@@H]1CN([C@H](C)CO)C(=O)Cc2cc(NS(=O)(=O)c3cccs3)ccc2O[C@@H]1CN(C)Cc1ccc(-c2ccccc2)cc1	-14	x	44
C[C@H]1CN([C@@H](C)CO)C(=O)Cc2cc(NC(=O)Nc3ccc(F)cc3)ccc2O[C@@H]1CN(C)Cc1ccc(C(F)(F)F)cc1	-55	1	84*
COC(=O)CCCCCCC(=O)N/N=C/c1ccc([N+](=O)[O-])c(O)c1	-2	0	9
C[C@H](CO)N1C[C@H](C)[C@H](CN(C)Cc2ccc(Oc3ccccc3)cc2)Oc2c(NC(=O)c3cnccn3)cccc2C1=O	-29	-1	69*
C[C@@H]1CN([C@H](C)CO)C(=O)Cc2cc(N(C)C)ccc2O[C@@H]1CN(C)Cc1ccc(Oc2ccccc2)cc1	-51	-2	40
Cc1ccc(S(=O)(=O)Nc2ccc3c(c2)C(=O)N([C@@H](C)CO)C[C@H](C)[C@@H](CN(C)S(=O)(=O)c2ccc(Cl)cc2)O3)cc1	8	0	7
CC(C)(C)OC(=O)Nc1cccc(/C=N/NC(=O)CCCCCCC(=O)Nc2ccccc2O)c1	-2	0	27
COC(=O)CCCCCCC(=O)N/N=C/c1cc2c(cc1Br)OCO2	22	-1	1
C[C@H](CO)N1C[C@H](C)[C@H](CN(C)Cc2ccc(Oc3ccccc3)cc2)Oc2c(NC(=O)c3ccncc3)cccc2C1=O	-11	0	60*
C=C[C@@H](COC(C)=O)NS(=O)(=O)c1ccc(Br)cc1	x	0	x
O=S(=O)(NC1CCN(Cc2ccc(OCCO)cc2)CC1)c1ccc(-c2ccccc2)cc1	x	0	x
